{"source": "ChEMBL document CHEMBL1137020", "about": "“Role of the rapA gene in controlling antibiotic resistance of Escherichia coli biofilms” (2007)", "key": {"Escherichia coli [1]": {"system": "Escherichia coli", "experiment": "Antimicrobial activity against Escherichia coli isolate AMG1 24 hrs biofilms at 0.03 ug/ml to 0.12 ug/ml after 24 hrs by microtiter plate count method", "format": "functional, organism-based", "summary_of_the_method": "(§1)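 Microtiter plate biofilms grown 24 h, then exposed 24 h to a range of norfloxacin concentrations. Survival counted as CFU and expressed as percent of 10^8 CFU/ml for each strain.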"}, "Escherichia coli [2]": {"system": "Escherichia coli", "experiment": "Antimicrobial activity against Escherichia coli isolate AMG1 24 hrs biofilms after 24 hrs relative to control", "format": "functional", "summary_of_the_method": "as §1"}, "Escherichia coli [3]": {"system": "Escherichia coli", "experiment": "Antimicrobial activity against Escherichia coli AMG1 isolate 24 hrs flow cell-generated biofilms using BacLight staining by CSLM", "format": "functional, organism-based", "summary_of_the_method": "(§2)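 Penicillin G 350 μg/ml was given in flowing medium for 1 h, with controls kept on antibiotic-free flow. LIVE/DEAD BacLight was stopped in place for 5 min and then rinsed. CSLM green/(red+green) integrated intensity, thresholded, gave percent survival versus untreated controls.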"}, "Escherichia coli [4]": {"system": "Escherichia coli", "experiment": "Antimicrobial activity against tetracycline-resistant Escherichia coli U1 rapA mutant nylon membrane cultivated 24 hrs biofilms at 350 ug/ml after 1 hr", "format": "functional", "summary_of_the_method": "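Nylon membranes (1×1 cm) in LB inoculated at OD600 0.1 and grown 24 h at 37°C. Medium replaced with LB ± penicillin G 350 μg/ml for 1 h. Membranes rinsed and vortexed 2 min in M9 salts, then diluted and plated in quadruplicate on LB agar for CFU.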"}, "Escherichia coli [5]": {"system": "Escherichia coli", "experiment": "Antimicrobial activity against tetracycline-resistant Escherichia coli U1 rapA mutant flow cell-generated 24 hrs biofilms using BacLight staining by CSLM", "format": "functional, organism-based", "summary_of_the_method": "(§3)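 Biofilms grown 24 h in Plexiglas flow cells on M9-Casamino Acid medium under flow. Penicillin G 350 μg/ml in flowing medium for 1 h; controls kept on medium alone. LIVE/DEAD BacLight (Syto9/propidium iodide) injected, flow halted 5 min, then rinsed. CSLM images thresholded. Survival taken as green/(red+green) fluorescence relative to untreated controls.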"}, "Escherichia coli [6]": {"system": "Escherichia coli", "experiment": "Antimicrobial activity against kanamycin-resistant Escherichia coli K-12 M1 W3110 deltarapA mutant flow cell-generated 24 hrs biofilms at 350 ug/ml after 1 hr using BacLight staining by CSLM", "format": "functional", "summary_of_the_method": "as §3"}, "Escherichia coli [7]": {"system": "Escherichia coli", "experiment": "Antimicrobial activity against wild type Escherichia coli K-12 24 hrs biolflim at 350 ug/ml after 1 hr by microtiter plate count method", "format": "functional, organism-based", "summary_of_the_method": "(§4)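 Biofilms were grown 24 h in microtiter plate wells and exposed to penicillin G at 350 μg/ml for 1 h. Viability was counted by CFU plating and compared with untreated control biofilms grown identically. Values are averages of at least three independent determinations ±1 standard deviation. Strain differences were tested by two-tailed Student's t test.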"}, "Escherichia coli [8]": {"system": "Escherichia coli", "experiment": "Antimicrobial activity against tetracycline-resistant Escherichia coli U1 rapA mutant 24 hrs biofilms assessed as viability at 350 ug/ml after 1 hr by microtiter plate count method", "format": "functional", "summary_of_the_method": "(§5)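 Biofilms grown 24 h in microtiter plate wells, then exposed to penicillin G at 350 μg/ml for 1 h. Viability by plate count (CFU) against untreated controls. At least three independent determinations, mean ±1 SD. Strain differences tested by Student's two-tailed t test.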"}, "Escherichia coli [9]": {"system": "Escherichia coli", "experiment": "Antimicrobial activity against wild type Escherichia coli isolate AMG1 grown as planktonic cells after 24 hrs by spectrophotometric method", "format": "functional", "settings": "AMG1, 24 h", "summary_of_the_method": "(§6)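 Wells with 100 and 200 μl LB inoculated to OD600 0.06 and grown 24 h at 37°C without shaking. Medium then replaced with LB containing penicillin G (0–250 μg/ml) for 24 h, and growth read by OD. MIC for planktonic cells and MICadh for biofilm taken as the concentration giving 50% growth reduction versus unexposed control. Biofilm contribution derived from the 100/200 μl OD relation.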"}, "Escherichia coli [10]": {"system": "Escherichia coli", "experiment": "Antimicrobial activity against wild type Escherichia coli isolate AMG1 grown as biofilms after 24 hrs by spectrophotometric method", "format": "functional", "settings": "AMG1, 24 h", "summary_of_the_method": "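Triplicate microtiter wells held 100 and 200 μl LB, inoculated at OD600 0.06 and grown 24 h at 37°C without shaking. Liquid was replaced with LB containing penicillin G at 0–250 μg/ml, and growth was read by plate reader 24 h later. The biofilm contribution came from an equation correlating the two volumes' OD. MICadh is the concentration giving 50% growth reduction versus unexposed control.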"}, "Escherichia coli [11]": {"system": "Escherichia coli", "experiment": "Antimicrobial activity against kanamycin-resistant Escherichia coli K-12 M2 W3110 deltayhcQ mutant 24 hrs biolflim at 350 ug/ml after 1 hr using BacLight staining", "format": "functional", "summary_of_the_method": "as §3"}, "Escherichia coli [12]": {"system": "Escherichia coli", "experiment": "Antimicrobial activity against kanamycin-resistant Escherichia coli K-12 M1 W3110 deltarapA mutant 24 hrs biolflim at 350 ug/ml after 1 hr by microtiter plate count method", "format": "functional, organism-based", "summary_of_the_method": "as §5"}, "Escherichia coli [13]": {"system": "Escherichia coli", "experiment": "Antimicrobial activity against tetracycline-resistant Escherichia coli U1 rapA mutant grown as biofilms after 24 hrs by spectrophotometric method", "format": "functional", "settings": "U1, 24 h", "summary_of_the_method": "as §6"}, "Escherichia coli [14]": {"system": "Escherichia coli", "experiment": "Antimicrobial activity against Escherichia coli isolate AMG1 24 hrs biofilms at 350 ug/ml after 1 hr by microtiter plate count method", "format": "functional", "summary_of_the_method": "as §4"}, "Escherichia coli [15]": {"system": "Escherichia coli", "experiment": "Antimicrobial activity against tetracycline-resistant Escherichia coli U1 rapA mutant grown as planktonic cells after 24 hrs by spectrophotometric method", "format": "functional", "settings": "U1, 24 h", "summary_of_the_method": "as §6"}, "Escherichia coli [16]": {"system": "Escherichia coli", "experiment": "Antimicrobial activity against wild type Escherichia coli K-12 flow cell-generated 24 hrs biofilms at 350 ug/ml after 1 hr using BacLight staining by CSLM", "format": "functional", "summary_of_the_method": "as §2"}, "Escherichia coli [17]": {"system": "Escherichia coli", "experiment": "Antimicrobial activity against kanamycin-resistant Escherichia coli U6 deltayhcQ mutant 24 hrs biofilms at 350 ug/ml after 1 hr by microtiter plate count method", "format": "functional", "summary_of_the_method": "as §5"}}, "note": "The source made the active and inactive calls."}
{"compound": "CCn1cc(C(=O)O)c(=O)c2cc(F)c(N3CCNCC3)cc21", "values": [{"measurement": "Activity", "setting": "Escherichia coli [1]", "value": "Active"}]}
{"compound": "O=C(N[C@H](CO)[C@H](O)c1ccc([N+](=O)[O-])cc1)C(Cl)Cl", "note": "[CHLORAMPHENICOL]", "values": [{"measurement": "Activity", "setting": "Escherichia coli [2]", "value": 40, "unit": "%"}]}
{"compound": "CC1(C)S[C@@H]2[C@H](NC(=O)Cc3ccccc3)C(=O)N2[C@H]1C(=O)O", "note": "[PENICILLIN G]", "values": [{"measurement": "Activity", "setting": "Escherichia coli [3]", "value": "inactive"}, {"measurement": "Activity", "setting": "Escherichia coli [4]", "value": 30, "unit": "%"}, {"measurement": "Activity", "setting": "Escherichia coli [5]", "value": "Active"}, {"measurement": "Activity", "setting": "Escherichia coli [6]", "value": 71, "unit": "%"}, {"measurement": "Activity", "setting": "Escherichia coli [7]", "value": "Active"}, {"measurement": "Activity", "setting": "Escherichia coli [8]", "value": 71, "unit": "%"}, {"measurement": "MIC", "setting": "Escherichia coli [9]", "value": 50, "unit": "µg/mL"}, {"measurement": "MIC", "setting": "Escherichia coli [10]", "value": 250, "unit": "µg/mL"}, {"measurement": "Activity", "setting": "Escherichia coli [11]", "value": 31, "unit": "%"}, {"measurement": "Activity", "setting": "Escherichia coli [12]", "value": "Active"}, {"measurement": "MIC", "setting": "Escherichia coli [13]", "value": 125, "unit": "µg/mL"}, {"measurement": "Activity", "setting": "Escherichia coli [14]", "value": 35, "unit": "%"}, {"measurement": "MIC", "setting": "Escherichia coli [15]", "value": 50, "unit": "µg/mL"}, {"measurement": "Activity", "setting": "Escherichia coli [16]", "value": 22, "unit": "%"}, {"measurement": "Activity", "setting": "Escherichia coli [17]", "value": 55, "unit": "%"}]}
{"compound": "GENTAMICIN", "values": [{"measurement": "Activity", "setting": "Escherichia coli [2]", "value": 40, "unit": "%"}]}
